Results reported in ChEMBL document CHEMBL5214897, “Modular Design of Membrane-Active Antibiotics: From Macromolecular Antimicrobials to Small Scorpionlike Peptidomimetics” (J Med Chem, 2021).
Converted amounts (≈) assume the structure as drawn. The source made the active and inactive calls. The rule behind the calls is not given here.

Columns and labels:
Pseudomonas aeruginosa = assay: Antibacterial activity against Pseudomonas aeruginosa assessed as bacterial growth inhibition incubated for 16 hrs by microplate reader assay; format: functional
Procedure, shortened: (§1)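 Strains E. coli ATCC 25922, K. pneumoniae ATCC 13383, P. aeruginosa ATCC 27853 grown in TSB at 37 °C for 16 h with shaking, subcultured 6 h to mid-log.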

Escherichia coli = assay: Antibacterial activity against Escherichia coli assessed as bacterial growth inhibition incubated for 16 hrs by microplate reader assay; format: functional; procedure, shortened: as §1
Klebsiella pneumoniae = assay: Antibacterial activity against Klebsiella pneumoniae assessed as bacterial growth inhibition incubated for 16 hrs by microplate reader assay; format: functional; procedure, shortened: as §1
[1] = tested on: Staphylococcus epidermidis; assay: Antibacterial activity against methicillin-resistant Staphylococcus epidermidis assessed as bacterial growth inhibition incubated for 16 hrs by microplate reader assay; format: functional
Procedure, shortened: (§2)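 Strains grown in TSB at 37 °C for 16 h with shaking, subcultured 6 h to mid-log. 10^6 CFU/mL bacteria mixed 1:1 with compound over 0.75 to 25 μg/mL. Incubated at 37 °C for 16 h; MIC read on a microplate reader.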

[2] = Hemolytic activity in human RBC assessed as hemolysis incubated for 1 hr by microplate reader assay; format: toxicity, cell-based, Erythrocyte; settings: human red blood cells (erythrocytes)
Procedure, shortened: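 Fresh human erythrocytes washed in 1× PBS (700 g, 10 min), made to 5% suspension, mixed 1:1 with compound (250 to 1.95 µg/mL), 37 °C for 1 h. After centrifugation, supernatant diluted in PBS and A540 read; 2% Triton-100 = 100%, PBS = 0%; HC50 derived from % hemolysis.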

Staphylococcus aureus [3] = assay: Antibacterial activity against methicillin-resistant Staphylococcus aureus assessed as bacterial growth inhibition incubated for 16 hrs by microplate reader assay; format: functional; procedure, shortened: as §2
Enterococcus faecalis = assay: Antibacterial activity against vancomycin-resistant Enterococcus faecalis assessed as bacterial growth inhibition incubated for 16 hrs by microplate reader assay; format: functional; procedure, shortened: as §2
[4] = Therapeutic index, ratio of HC50 for Hemolytic activity in human RBC to MIC for Antibacterial activity against methicillin-resistant Staphylococcus aureus; format: toxicity
Staphylococcus aureus [5] = assay: Antibacterial activity in ICR mouse infected with methicillin-resistant Staphylococcus aureus assessed as presence of erythema at 5 mg/ml,sc measured after 48 hrs; format: functional, organism-based
Procedure, shortened: (§3)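 Female ICR mice (16–20 g), anaesthetised and dorsum shaved. Subcutaneous abscess made with 100 μL MRSA at 1×10^8 CFU/mL. After 30 min, 100 μL of compound in sterile PBS (0.5 or 5 mg/mL) injected into the infection site; PBS controls. At 48 h: skin imaged, abscess bacteria plate-counted, H&E histology, IL-6 and TNF-α measured in skin homogenate by ELISA.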

Staphylococcus aureus [6] = assay: Antibacterial activity in ICR mouse infected with methicillin-resistant Staphylococcus aureus assessed as reduction in microbial burden at 5 mg/ml,sc measured after 48 hrs; format: functional; parameters: scale not given: the % may be the effect or the level left; procedure, shortened: as §3
Staphylococcus aureus [7] = assay: Antibacterial activity in ICR mouse infected with methicillin-resistant Staphylococcus aureus assessed as reduction in TNF-alpha level at 5 mg/ml,sc measured after 48 hrs by ELISA assay; format: functional, organism-based; procedure, shortened: as §3
Staphylococcus aureus [8] = assay: Antibacterial activity in ICR mouse infected with methicillin-resistant Staphylococcus aureus assessed as reduction in skin inflammatory cells at 5 mg/ml,sc measured after 48 hrs by H and E staining based analysis; format: functional, organism-based; procedure, shortened: as §3
[9] = Toxicity in ICR mouse infected with methicillin-resistant Staphylococcus aureus assessed as histopathological abnormalities in liver at […],sc measured after 48 hrs by H and E staining based assay; format: organism-based; settings: in vivo
Procedure, shortened: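 MRSA abscess model in female ICR mice: 100 μL compound in PBS (0.5 or 5 mg/mL) injected subcutaneously at the infection site 30 min after inoculation. Major organs harvested and examined by H&E staining for systemic toxicity.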

Staphylococcus aureus [10] = assay: Antibacterial activity in ICR mouse infected with methicillin-resistant Staphylococcus aureus assessed as reduction in IL-6 level at 5 mg/ml,sc measured after 48 hrs by ELISA assay; format: functional, organism-based; procedure, shortened: as §3
Staphylococcus aureus [11] = assay: Antibacterial activity in ICR mouse infected with methicillin-resistant Staphylococcus aureus assessed as reduction in colony growth at 5 mg/ml,sc measured after 48 hrs; format: functional; procedure, shortened: as §3

SMILES: CCCCCCCC(=O)NCCNC(=O)c1cc(NC(=O)CN(C[C@@H](N)CCCCN)C(=O)CCCCCCC)cc(NC(=O)CN(C[C@@H](N)CCCCN)C(=O)CCCCCCC)c1
- MIC (Pseudomonas aeruginosa): 4.5 µg/mL (≈ 4.92 µM)
- MIC (Escherichia coli): 4.5 µg/mL (≈ 4.92 µM)
- MIC (Klebsiella pneumoniae): > 25 µg/mL
- MIC [1]: 4.5 µg/mL (≈ 4.92 µM)
- HC50 at 1 h [2]: > 250 µg/mL
- MIC (Staphylococcus aureus [3]): 4.5 µg/mL (≈ 4.92 µM)
- MIC (Enterococcus faecalis): 4.5 µg/mL (≈ 4.92 µM)
- selectivity ratio [4]: > 55.5

SMILES: CCCCCCCCCCCC(=O)NCCNC(=O)c1cc(NC(=O)CN(C[C@@H](N)CCCCN)C(=O)CCCCCCC)cc(NC(=O)CN(C[C@@H](N)CCCCN)C(=O)CCCCCCC)c1
- MIC (Pseudomonas aeruginosa): > 25 µg/mL
- MIC (Escherichia coli): > 25 µg/mL
- MIC (Klebsiella pneumoniae): > 25 µg/mL
- MIC [1]: 9 µg/mL (≈ 9.26 µM)
- HC50 at 1 h [2]: > 250 µg/mL
- MIC (Staphylococcus aureus [3]): 4.5 µg/mL (≈ 4.63 µM)
- MIC (Enterococcus faecalis): > 25 µg/mL
- selectivity ratio [4]: > 55.5

SMILES: CCCCCCCCCCCC(=O)NCCNC(=O)c1cc(NC(=O)CN(C[C@@H](N)CCCCN)C(=O)CC23CC4CC(CC(C4)C2)C3)cc(NC(=O)CN(C[C@@H](N)CCCCN)C(=O)CC23CC4CC(CC(C4)C2)C3)c1
- MIC (Pseudomonas aeruginosa): > 25 µg/mL
- MIC (Escherichia coli): > 25 µg/mL
- MIC (Klebsiella pneumoniae): > 25 µg/mL
- MIC [1]: 4.5 µg/mL (≈ 4.2 µM)
- HC50 at 1 h [2]: 250 µg/mL
- MIC (Staphylococcus aureus [3]): 4.5 µg/mL (≈ 4.2 µM)
- MIC (Enterococcus faecalis): 4.5 µg/mL (≈ 4.2 µM)
- selectivity ratio [4]: 55.5

SMILES: CCCCCCCCCC(=O)NCCNC(=O)c1cc(NC(=O)CN(C[C@@H](N)CCCCN)C(=O)CC23CC4CC(CC(C4)C2)C3)cc(NC(=O)CN(C[C@@H](N)CCCCN)C(=O)CC23CC4CC(CC(C4)C2)C3)c1
- MIC (Pseudomonas aeruginosa): 2 µg/mL (≈ 1.92 µM)
- MIC (Escherichia coli): 19 µg/mL (≈ 18.2 µM)
- MIC (Klebsiella pneumoniae): 4.5 µg/mL (≈ 4.31 µM)
- MIC [1]: 2 µg/mL (≈ 1.92 µM)
- HC50 at 1 h [2]: > 250 µg/mL
- MIC (Staphylococcus aureus [3]): 1 µg/mL (≈ 0.958 µM)
- MIC (Enterococcus faecalis): 4.5 µg/mL (≈ 4.31 µM)
- selectivity ratio [4]: > 250

SMILES: CCCCCCCC(=O)NCCNC(=O)c1cc(NC(=O)CN(C[C@@H](N)CCCCN)C(=O)c2cccc(Cl)c2)cc(NC(=O)CN(C[C@@H](N)CCCCN)C(=O)c2cccc(Cl)c2)c1
- MIC (Escherichia coli): > 25 µg/mL
- HC50 at 1 h [2]: > 250 µg/mL
- MIC (Staphylococcus aureus [3]): > 25 µg/mL

SMILES: CCCCCCCCCCCC(=O)NCCNC(=O)c1cc(NC(=O)CNC[C@@H](N)CCCCN)cc(NC(=O)CNC[C@@H](N)CCCCN)c1
- MIC (Escherichia coli): > 25 µg/mL
- HC50 at 1 h [2]: > 250 µg/mL
- MIC (Staphylococcus aureus [3]): > 25 µg/mL

SMILES: CCCCCCCCCCNC(=O)c1cc(NC(=O)CN(C[C@@H](N)CCCCN)C(=O)CC23CC4CC(CC(C4)C2)C3)cc(NC(=O)CN(C[C@@H](N)CCCCN)C(=O)CC23CC4CC(CC(C4)C2)C3)c1
- MIC (Pseudomonas aeruginosa): > 25 µg/mL
- MIC (Escherichia coli): > 25 µg/mL
- MIC (Klebsiella pneumoniae): > 25 µg/mL
- MIC [1]: 9 µg/mL (≈ 9.12 µM)
- HC50 at 1 h [2]: 125 µg/mL
- MIC (Staphylococcus aureus [3]): 2 µg/mL (≈ 2.03 µM)
- MIC (Enterococcus faecalis): 2 µg/mL (≈ 2.03 µM)
- selectivity ratio [4]: 62.5

SMILES: CCCCCCCC(=O)NCCNC(=O)c1cc(NC(=O)CN(C[C@@H](N)CCCCN)C(=O)Cc2cccc3ccccc23)cc(NC(=O)CN(C[C@@H](N)CCCCN)C(=O)Cc2cccc3ccccc23)c1
- MIC (Pseudomonas aeruginosa): > 25 µg/mL
- MIC (Escherichia coli): 4.5 µg/mL (≈ 4.5 µM)
- MIC (Klebsiella pneumoniae): 4.5 µg/mL (≈ 4.5 µM)
- MIC [1]: 9 µg/mL (≈ 9.01 µM)
- HC50 at 1 h [2]: > 250 µg/mL
- MIC (Staphylococcus aureus [3]): 9 µg/mL (≈ 9.01 µM)
- MIC (Enterococcus faecalis): > 25 µg/mL
- selectivity ratio [4]: > 27.8

SMILES: CCCCCCCC(=O)NCCNC(=O)c1cc(NC(=O)CN(C[C@@H](N)CCCCN)C(=O)CCCCC)cc(NC(=O)CN(C[C@@H](N)CCCCN)C(=O)CCCCC)c1
- MIC (Escherichia coli): > 25 µg/mL
- HC50 at 1 h [2]: > 250 µg/mL
- MIC (Staphylococcus aureus [3]): > 25 µg/mL

SMILES: O=C(O)c1cn(C2CC2)c2cc(N3CCNCC3)c(F)cc2c1=O [CIPROFLOXACIN]
- Activity (Staphylococcus aureus [5]): Active
- Activity (Staphylococcus aureus [6]): 81.1%
- MIC (Pseudomonas aeruginosa): 0.45 µg/mL (≈ 1.36 µM)
- MIC (Klebsiella pneumoniae): 0.9 µg/mL (≈ 2.72 µM)
- Activity (Staphylococcus aureus [7]): Active
- Activity (Staphylococcus aureus [8]): Active
- MIC [1]: 0.45 µg/mL (≈ 1.36 µM)
- MIC (Staphylococcus aureus [3]): 0.24 µg/mL (≈ 0.724 µM)
- MIC (Enterococcus faecalis): 0.9 µg/mL (≈ 2.72 µM)
- Activity [9]: Toxic
- Activity (Staphylococcus aureus [10]): Active
- Activity (Staphylococcus aureus [11]): 0.7 log10CFU/ml

SMILES: CCCCCCCCNC(=O)c1cc(NC(=O)CN(C[C@@H](N)CCCCN)C(=O)CC23CC4CC(CC(C4)C2)C3)cc(NC(=O)CN(C[C@@H](N)CCCCN)C(=O)CC23CC4CC(CC(C4)C2)C3)c1
- MIC (Pseudomonas aeruginosa): 19 µg/mL (≈ 19.8 µM)
- MIC (Escherichia coli): 9 µg/mL (≈ 9.39 µM)
- MIC (Klebsiella pneumoniae): 9 µg/mL (≈ 9.39 µM)
- MIC [1]: 4.5 µg/mL (≈ 4.7 µM)
- HC50 at 1 h [2]: 125 µg/mL
- MIC (Staphylococcus aureus [3]): 2 µg/mL (≈ 2.09 µM)
- MIC (Enterococcus faecalis): 4.5 µg/mL (≈ 4.7 µM)
- selectivity ratio [4]: 62.5

SMILES: CCCCCCCC(=O)NCCNC(=O)c1cc(NC(=O)CN(C[C@@H](N)CCCCN)C(=O)CC23CC4CC(CC(C4)C2)C3)cc(NC(=O)CN(C[C@@H](N)CCCCN)C(=O)CC23CC4CC(CC(C4)C2)C3)c1
- MIC (Pseudomonas aeruginosa): 4.5 µg/mL (≈ 4.43 µM)
- MIC (Escherichia coli): 4.5 µg/mL (≈ 4.43 µM)
- MIC (Klebsiella pneumoniae): 4.5 µg/mL (≈ 4.43 µM)
- MIC [1]: 2 µg/mL (≈ 1.97 µM)
- HC50 at 1 h [2]: > 250 µg/mL
- MIC (Staphylococcus aureus [3]): 2 µg/mL (≈ 1.97 µM)
- MIC (Enterococcus faecalis): 4.5 µg/mL (≈ 4.43 µM)
- selectivity ratio [4]: > 125

SMILES: CCCCCCCC(=O)NCCNC(=O)c1cc(NC(=O)CN(C[C@@H](N)CCCCN)C(=O)c2ccc(-c3ccccc3)cc2)cc(NC(=O)CN(C[C@@H](N)CCCCN)C(=O)c2ccc(-c3ccccc3)cc2)c1
- MIC (Pseudomonas aeruginosa): 4.5 µg/mL (≈ 4.4 µM)
- MIC (Escherichia coli): 9 µg/mL (≈ 8.79 µM)
- MIC (Klebsiella pneumoniae): > 25 µg/mL
- MIC [1]: 4.5 µg/mL (≈ 4.4 µM)
- HC50 at 1 h [2]: > 250 µg/mL
- MIC (Staphylococcus aureus [3]): 4.5 µg/mL (≈ 4.4 µM)
- MIC (Enterococcus faecalis): 4.5 µg/mL (≈ 4.4 µM)
- selectivity ratio [4]: > 55.5

SMILES: CCCCCCCC(=O)NCCNC(=O)c1cc(NC(=O)CN(C[C@@H](N)CCCCN)C(=O)c2ccc(Cl)cc2)cc(NC(=O)CN(C[C@@H](N)CCCCN)C(=O)c2ccc(Cl)cc2)c1
- MIC (Escherichia coli): > 25 µg/mL
- HC50 at 1 h [2]: > 250 µg/mL
- MIC (Staphylococcus aureus [3]): > 25 µg/mL

SMILES: CCCCCCNC(=O)c1cc(NC(=O)CN(C[C@@H](N)CCCCN)C(=O)CC23CC4CC(CC(C4)C2)C3)cc(NC(=O)CN(C[C@@H](N)CCCCN)C(=O)CC23CC4CC(CC(C4)C2)C3)c1
- MIC (Pseudomonas aeruginosa): 4.5 µg/mL (≈ 4.84 µM)
- MIC (Escherichia coli): 9 µg/mL (≈ 9.67 µM)
- MIC (Klebsiella pneumoniae): 9 µg/mL (≈ 9.67 µM)
- MIC [1]: 2 µg/mL (≈ 2.15 µM)
- HC50 at 1 h [2]: 125 µg/mL
- MIC (Staphylococcus aureus [3]): 2 µg/mL (≈ 2.15 µM)
- MIC (Enterococcus faecalis): 2 µg/mL (≈ 2.15 µM)
- selectivity ratio [4]: 62.5
